The record followed here is ChEMBL document CHEMBL2331325, “Antioxidant lignans and chromone glycosides from Eurya japonica” (J Nat Prod, 2013).

Each structure is given as a SMILES string.

Data set [1] in a line: Cytotoxicity against mouse RAW264.7 cells assessed as cell viability at 20 ug/ml after 24 hrs by MTT assay. Format: cell-based. The conditions noted are these: read-out: Activity. Summed up: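 Viability of RAW 264.7 cells measured by MTT after 24 h co-treatment with LPS (1000 ng/mL) and compound at 20 μg/mL. Compounds dissolved in DMSO and diluted in sterile PBS.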
On the technique in general: Tetrazolium assays rely on reduction of a dye to a coloured formazan, in cell work by metabolically active cells.

The test system of data set [2] is Radical scavenging activity. Description: Antioxidant activity assessed as DPPH radical scavenging activity […]. Format: functional. In short, it runs like this:
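Shaken in the dark at room temperature for 30 min, then absorbance read at 517 nm. Negative control without compound. ED50 taken as the concentration scavenging 50% of DPPH radicals.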
(In general: DPPH is a stable violet radical that fades when it is reduced.)

The test system of data set [3] is RAW264.7. The data set can be described thus: Inhibition of LPS-induced NO production in mouse RAW264.7 cells after 24 hrs at 20 ug/ml. Format: functional. Set-up: scale not given: the % may be the effect or the level left.
Data set [4] relates to RAW264.7. The data set can be described thus: Inhibition of LPS-induced NO production in mouse RAW264.7 cells after 24 hrs. Type of data set: functional, cell-based. The conditions noted are these: RAW264.7, 24 h.

With `COc1cc([C@H]2c3c(cc(OC)c(O)c3OC)C[C@@H](CO[C@@H]3O[C@H](CO)[C@@H](O)[C@H](O)[C@H]3O)[C@@H]2CO)cc(OC)c1O`, the viability at 24 h, 20 ug/ml in data set [1] came out at 101%. In addition, the ED50 in data set [2] was determined as 37.6 µM. In data set [3], this compound came in with an Activity of 39.22%.

Turning to `COc1ccc(O[C@@H]2O[C@H](CO)[C@@H](O)[C@H](O)[C@H]2O)cc1OC`, the ED50 in data set [2] is over 100 µM.

With `O=C1c2c(O)cc(O)cc2O[C@@H](c2ccc(O)c(O)c2)[C@H]1O[C@@H]1OC[C@@H](O)[C@H](O)[C@H]1O`, the viability at 24 h, 20 ug/ml in data set [1] turned out to be 102%. Further, the ED50 in data set [2] turned out to be 26.5 µM. This compound also gave an Activity in data set [3] of 36.7%.

With `O=c1c(O[C@@H]2OC[C@@H](O)[C@H](O)[C@H]2O)coc2cc(O)cc(O)c12`, the viability at 24 h, 20 ug/ml in data set [1] came to 102%. Further, in data set [2], the ED50 is over 100 µM. In data set [3], this compound yielded an Activity of 36.24%.

On to `COc1cc(O[C@@H]2O[C@H](CO)[C@@H](O)[C@H](O)[C@H]2O)cc(OC)c1OC`, for which the ED50 in data set [2] was over 100 µM.

Consider `O=C1c2c(O)cc(O)cc2O[C@H](c2ccc(O)c(O)c2)[C@H]1O[C@@H]1OC[C@@H](O)[C@H](O)[C@H]1O`, for which the viability at 24 h, 20 ug/ml in data set [1] stood at 105%. Moreover, the ED50 in data set [2] is 30.4 µM. This compound registered an Activity in data set [3] of 33.26%.

`COc1cc2c(c(OC)c1O)[C@H]1c3c(cc(OC)c(O)c3OC)OC[C@@H](C2)[C@H]1CO[C@@H]1O[C@H](CO)[C@@H](O)[C@H](O)[C@H]1O`: in data set [1], the viability at 24 h, 20 ug/ml is 110%. In data set [2], the ED50 came to 24.7 µM. Moreover, the Activity in data set [3] was found to be 40.37%.

In the case of `C=C(C)[C@@H]1CC[C@]2(C(=O)O)CC[C@]3(C)[C@H](CC[C@@H]4[C@@]5(C)CC[C@H](O)C(C)(C)[C@@H]5CC[C@]43C)[C@@H]12` [BETULINIC ACID], the viability at 24 h, 20 ug/ml in data set [1] was 60.3%. Also, the ED50 in data set [2] is over 100 µM. The compound further showed an Activity in data set [3] of 56.19%.

Turning to `O=C1C=CC(O)(CCO[C@@H]2O[C@H](COC(=O)/C=C/c3ccc(O)cc3)[C@@H](O)[C@H](O)[C@H]2O)C=C1`, the ED50 in data set [2] is over 100 µM.

In the case of `O=C1c2c(O)cc(O)cc2O[C@H](c2ccc(O)c(O)c2)[C@H]1O[C@@H]1O[C@H](CO)[C@@H](O)[C@H](O)[C@H]1O`, in data set [1], the viability at 24 h, 20 ug/ml was determined as 101%. The ED50 in data set [2] stood at 33.5 µM. In addition, the Activity in data set [3] amounted to 35.55%.

Consider `COc1cc2c(c(OC)c1O)[C@@H]1c3c(cc(OC)c(O)c3OC)OC[C@H](C2)[C@@H]1CO[C@@H]1O[C@H](CO)[C@@H](O)[C@H](O)[C@H]1O`, for which the viability at 24 h, 20 ug/ml in data set [1] worked out at 106%. Further, the ED50 in data set [2] came to 23.4 µM. Further, the Activity in data set [3] came to 38.99%.

Take `O=c1c(O[C@@H]2OC[C@H](O)[C@H](O)[C@H]2O)coc2cc(O)cc(O)c12`: in data set [1], the viability at 24 h, 20 ug/ml amounted to 106%. In addition, the ED50 in data set [2] is 133 µM. The compound further had an Activity in data set [3] of 38.07%.

On to `O=C1c2c(O)cc(O)cc2O[C@H](c2ccc(O)c(O)c2)[C@@H]1O[C@@H]1OC[C@@H](O)[C@H](O)[C@H]1O`, for which, in data set [1], the viability at 24 h, 20 ug/ml amounted to 108%. For the same compound, the ED50 in data set [2] was found to be 26.6 µM. The compound further returned an Activity in data set [3] of 35.32%.

Regarding `COc1cc(CO)cc(OC)c1O[C@@H]1O[C@H](CO)[C@@H](O)[C@H](O)[C@H]1O`, the ED50 in data set [2] is over 100 µM.

Regarding `O=C1O[C@H]2[C@H](O)[C@@H](O)[C@H](CO)O[C@@H]2c2c1cc(O)c(O)c2O`, in data set [2], the ED50 is over 100 µM.

Regarding `COc1cc([C@@H]2c3c(cc(OC)c(O)c3OC)C[C@H](CO)[C@H]2CO[C@@H]2O[C@H](CO)[C@@H](O)[C@H](O)[C@H]2O)cc(OC)c1O`, the viability at 24 h, 20 ug/ml in data set [1] was 104%. In addition, the ED50 in data set [2] was found to be 26.6 µM. This compound gave an Activity in data set [3] of 38.76%.

For the compound `O=c1c(O)c(-c2ccc(O)c(O)c2)oc2cc(O)cc(O)c12` [QUERCETIN], the IC50 (as a rule, the concentration that gives 50% inhibition) in data set [4] was determined as 1300 nM.

As for `Cc1c(C)c2c(c(C)c1O)CC[C@@](C)(CCC[C@H](C)CCC[C@H](C)CCCC(C)C)O2`, the ED50 in data set [2] came to 27.2 µM.

For the compound `O=C1c2c(O)cc(O)cc2OC(c2ccc(O)c(O)c2)C1O[C@@H]1OC[C@@H](O)[C@H](O)[C@H]1O` (single isomer, unassigned), the viability at 24 h, 20 ug/ml in data set [1] is 107%. The ED50 in data set [2] turned out to be 25.2 µM. Further, in data set [3], the Activity worked out at 37.84%.

In the case of `COc1cc([C@H]2c3cc(O)c(OC)cc3C[C@@H](CO)[C@@H]2CO[C@@H]2O[C@@H](C)[C@H](O)[C@@H](O)[C@H]2O)ccc1O` [AVICULIN], the viability at 24 h, 20 ug/ml in data set [1] was 112%. The ED50 in data set [2] is 44.8 µM. The same compound yielded an Activity in data set [3] of 39.68%.

Take `CC[C@H](CC[C@@H](C)[C@H]1CC[C@H]2[C@@H]3CC=C4C[C@@H](O[C@@H]5O[C@H](CO)[C@@H](O)[C@H](O)[C@H]5O)CC[C@]4(C)[C@H]3CC[C@]12C)C(C)C`: the ED50 in data set [2] was over 100 µM.

Consider `COc1cc(CCO)cc(OC)c1O[C@@H]1O[C@H](CO)[C@@H](O)[C@H](O)[C@H]1O`, for which the ED50 in data set [2] is over 100 µM.

Regarding `O=c1c(O[C@@H]2O[C@H](CO)[C@@H](O)[C@H](O)[C@H]2O)coc2cc(O)cc(O)c12`, the viability at 24 h, 20 ug/ml in data set [1] amounted to 105%. For the same compound, in data set [2], the ED50 is over 100 µM. The Activity in data set [3] stood at 53.79%.

As for `O=C1c2c(O)cc(O)cc2O[C@@H](c2ccc(O)c(O)c2)[C@@H]1O[C@@H]1O[C@H](CO)[C@@H](O)[C@H](O)[C@H]1O`, in data set [1], the viability at 24 h, 20 ug/ml was found to be 105%. In addition, in data set [2], the ED50 was determined as 36.2 µM. The compound also had an Activity in data set [3] of 35.78%.

With `COc1cc(O[C@@H]2O[C@H](CO)[C@@H](O)[C@H](O)[C@H]2O)cc(O)c1OC`, in data set [2], the ED50 was over 100 µM.

Consider `O=C(/C=C/c1ccc(O)cc1)OC[C@H]1O[C@@H](OCCc2ccc(O)c(O)c2)[C@H](O)[C@@H](O)[C@@H]1O`, for which, in data set [2], the ED50 came to 33 µM.

With `COc1cc(CCCO)cc(OC)c1O[C@@H]1O[C@H](CO)[C@@H](O)[C@H](O)[C@H]1O`, the ED50 in data set [2] is over 100 µM.
